Data: ChEMBL document CHEMBL1156307 (J Med Chem, 2010)

How the values were obtained:
[1] = molecular target: Voltage-gated inwardly rectifying potassium channel KCNH2 (Homo sapiens, UniProt Q12809); assay: Inhibition of human ERG expressed in CHO cells by automated patch clamp electrophysiology assay
[2] = Antiproliferative activity against human H1299 cells by MTS assay; format: functional, cell-based; details: NCI-H1299
Method in brief: (§1)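 Monolayer proliferation assay. Cells were seeded at 5000-10000 per well and exposed to eight serial compound dilutions for 72 h. Viability was read by CellTiter-Glo or MTS per the kit protocol, and IC50 was taken from growth curves. Each determination averaged triplicate concentration-inhibition curves. Values are the mean ± standard deviation of two separate determinations.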

[3] = molecular target: Histone deacetylase 1 (Homo sapiens, UniProt Q13547); assay: Inhibition of FLAG-tagged HDAC1 expressed in HEK293 cells by fluorescent assay; format: cell-based
[4] = test system: HCT-116; assay: Antiproliferative activity against human HCT116 cells by MTS assay; format: functional, cell-based; method in brief: as §1
[5] = Association constant, pKa at pH 2 to 12; format: physicochemical
[6] = molecular target: Histone deacetylase 3 (Homo sapiens, UniProt O15379); assay: Inhibition of FLAG-tagged HDAC3 expressed in HEK293 cells by fluorescent assay; format: cell-based
Method in brief: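 HDAC3 immunopurified from 293 cells stably expressing FLAG-tagged enzyme. Substrate bis-Boc-(Ac)Lys-rhodamine 110; its deacetylation releases a fluorophore, read on a fluorometric plate reader.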

[7] = molecular target: T1, Histone deacetylase 8 (Homo sapiens, UniProt Q9BY41); assay: Inhibition of HDAC8 expressed in baculovirus system by fluorescent assay
T1 sequence (Q9BY41 whole entry): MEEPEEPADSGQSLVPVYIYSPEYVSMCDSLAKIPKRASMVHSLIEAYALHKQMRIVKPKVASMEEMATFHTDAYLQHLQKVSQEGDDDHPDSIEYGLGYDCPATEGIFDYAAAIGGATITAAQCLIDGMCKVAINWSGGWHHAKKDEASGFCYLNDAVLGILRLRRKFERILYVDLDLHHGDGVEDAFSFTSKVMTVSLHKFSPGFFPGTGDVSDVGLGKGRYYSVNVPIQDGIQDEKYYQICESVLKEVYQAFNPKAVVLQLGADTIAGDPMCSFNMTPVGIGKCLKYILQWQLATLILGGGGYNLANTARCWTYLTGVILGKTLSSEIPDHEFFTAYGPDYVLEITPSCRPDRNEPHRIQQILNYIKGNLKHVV

[8] = molecular target: T2, Protein deacetylase HDAC6 (Homo sapiens, UniProt Q9UBN7); assay: Inhibition of FLAG-tagged HDAC6 expressed in HEK293 cells by fluorescent assay; format: cell-based
T2 sequence (Q9UBN7 whole entry): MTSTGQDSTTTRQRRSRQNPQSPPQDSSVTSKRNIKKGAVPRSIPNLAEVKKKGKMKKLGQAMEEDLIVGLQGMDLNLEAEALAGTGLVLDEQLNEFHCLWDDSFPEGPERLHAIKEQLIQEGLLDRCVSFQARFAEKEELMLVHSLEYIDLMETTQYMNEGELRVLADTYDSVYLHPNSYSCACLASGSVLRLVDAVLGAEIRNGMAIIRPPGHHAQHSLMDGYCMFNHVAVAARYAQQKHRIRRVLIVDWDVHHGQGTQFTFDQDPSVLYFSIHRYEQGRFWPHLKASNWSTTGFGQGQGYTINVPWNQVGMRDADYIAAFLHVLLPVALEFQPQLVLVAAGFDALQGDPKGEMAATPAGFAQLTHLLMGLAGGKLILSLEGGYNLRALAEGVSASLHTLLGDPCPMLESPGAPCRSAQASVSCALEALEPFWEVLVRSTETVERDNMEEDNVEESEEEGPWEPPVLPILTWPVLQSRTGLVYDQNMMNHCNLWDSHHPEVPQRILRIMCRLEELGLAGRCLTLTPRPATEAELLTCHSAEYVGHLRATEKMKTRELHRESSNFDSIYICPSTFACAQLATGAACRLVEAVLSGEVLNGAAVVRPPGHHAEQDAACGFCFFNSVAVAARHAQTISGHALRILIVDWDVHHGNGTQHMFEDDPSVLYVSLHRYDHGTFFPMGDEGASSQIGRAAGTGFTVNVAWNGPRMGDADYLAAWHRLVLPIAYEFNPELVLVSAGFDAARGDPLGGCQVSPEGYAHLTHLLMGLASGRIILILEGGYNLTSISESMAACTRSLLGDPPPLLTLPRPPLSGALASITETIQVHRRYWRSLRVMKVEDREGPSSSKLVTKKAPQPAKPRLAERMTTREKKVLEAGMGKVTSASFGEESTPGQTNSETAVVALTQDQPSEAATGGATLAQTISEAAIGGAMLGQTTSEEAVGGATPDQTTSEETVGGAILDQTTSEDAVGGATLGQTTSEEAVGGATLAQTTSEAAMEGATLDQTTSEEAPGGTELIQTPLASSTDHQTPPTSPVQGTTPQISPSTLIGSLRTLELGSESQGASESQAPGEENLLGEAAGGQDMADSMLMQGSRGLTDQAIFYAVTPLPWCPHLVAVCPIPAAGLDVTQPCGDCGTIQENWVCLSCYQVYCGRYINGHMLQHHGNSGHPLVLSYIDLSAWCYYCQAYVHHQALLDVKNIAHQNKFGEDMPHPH
Method in brief: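 HDAC6 immunopurified from 293 cells stably expressing the FLAG-tagged isoform. Deacetylation of the bis-Boc-(Ac)Lys-rhodamine 110 substrate releases a fluorophore, read on a fluorometric plate reader.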

[9] = molecular target: Histone deacetylase 2 (Homo sapiens, UniProt Q92769); assay: Inhibition of HDAC2 expressed in baculovirus system by fluorescent assay
[10] = molecular target: Histone deacetylase 4 (Homo sapiens, UniProt P56524); assay: Inhibition of HDAC4 expressed in baculovirus system by fluorescent assay
Method in brief: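 HDAC4 purified from a baculovirus expression system. Substrate bis-Boc-(Ac)Lys-rhodamine 110; its deacetylation generates a fluorophore, read on a fluorometric plate reader.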

Sequence of Histone deacetylase 1 (Q13547 whole entry): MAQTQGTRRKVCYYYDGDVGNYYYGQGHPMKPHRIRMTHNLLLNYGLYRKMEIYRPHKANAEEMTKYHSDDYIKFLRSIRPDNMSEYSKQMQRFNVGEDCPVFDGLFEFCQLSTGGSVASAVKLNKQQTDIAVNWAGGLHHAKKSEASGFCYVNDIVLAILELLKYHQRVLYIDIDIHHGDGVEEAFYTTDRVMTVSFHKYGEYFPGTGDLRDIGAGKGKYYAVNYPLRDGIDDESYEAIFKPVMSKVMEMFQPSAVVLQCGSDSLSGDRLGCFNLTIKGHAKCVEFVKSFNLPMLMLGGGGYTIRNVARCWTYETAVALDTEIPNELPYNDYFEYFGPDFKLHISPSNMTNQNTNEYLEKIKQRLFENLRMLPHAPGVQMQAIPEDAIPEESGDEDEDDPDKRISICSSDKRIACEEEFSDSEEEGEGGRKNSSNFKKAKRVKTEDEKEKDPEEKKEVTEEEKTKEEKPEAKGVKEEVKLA
Sequence of Voltage-gated inwardly rectifying potassium channel KCNH2 (Q12809 whole entry): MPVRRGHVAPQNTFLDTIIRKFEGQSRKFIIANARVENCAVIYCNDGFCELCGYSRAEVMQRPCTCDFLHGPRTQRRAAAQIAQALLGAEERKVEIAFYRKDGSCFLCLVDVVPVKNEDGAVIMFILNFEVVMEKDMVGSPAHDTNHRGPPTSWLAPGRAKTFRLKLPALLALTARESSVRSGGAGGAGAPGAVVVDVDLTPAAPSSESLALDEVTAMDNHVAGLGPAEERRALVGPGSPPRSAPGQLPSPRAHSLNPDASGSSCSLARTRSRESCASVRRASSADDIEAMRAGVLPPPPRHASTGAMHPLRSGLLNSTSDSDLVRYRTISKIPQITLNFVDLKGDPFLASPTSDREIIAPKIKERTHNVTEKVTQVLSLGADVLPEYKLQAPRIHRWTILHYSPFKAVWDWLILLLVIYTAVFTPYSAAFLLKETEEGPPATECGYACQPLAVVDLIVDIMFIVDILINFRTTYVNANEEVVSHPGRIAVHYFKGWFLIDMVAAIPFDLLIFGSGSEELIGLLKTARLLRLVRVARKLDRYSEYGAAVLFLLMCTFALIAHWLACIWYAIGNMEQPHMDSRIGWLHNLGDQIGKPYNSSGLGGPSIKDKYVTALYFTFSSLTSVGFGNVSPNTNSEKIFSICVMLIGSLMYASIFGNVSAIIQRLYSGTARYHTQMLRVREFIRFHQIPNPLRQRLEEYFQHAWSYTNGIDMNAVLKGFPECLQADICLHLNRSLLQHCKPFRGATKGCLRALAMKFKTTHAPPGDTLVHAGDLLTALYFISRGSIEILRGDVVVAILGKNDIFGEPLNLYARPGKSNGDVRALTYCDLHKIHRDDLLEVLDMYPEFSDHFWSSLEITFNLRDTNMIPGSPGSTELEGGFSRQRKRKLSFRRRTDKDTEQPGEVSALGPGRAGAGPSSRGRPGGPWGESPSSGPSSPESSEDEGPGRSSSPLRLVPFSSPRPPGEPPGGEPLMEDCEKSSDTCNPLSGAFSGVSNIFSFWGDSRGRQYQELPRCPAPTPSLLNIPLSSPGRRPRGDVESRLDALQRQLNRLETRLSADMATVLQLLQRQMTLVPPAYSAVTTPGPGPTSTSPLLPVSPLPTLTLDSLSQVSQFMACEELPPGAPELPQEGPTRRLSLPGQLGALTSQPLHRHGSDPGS
Sequence of Histone deacetylase 2 (Q92769 whole entry): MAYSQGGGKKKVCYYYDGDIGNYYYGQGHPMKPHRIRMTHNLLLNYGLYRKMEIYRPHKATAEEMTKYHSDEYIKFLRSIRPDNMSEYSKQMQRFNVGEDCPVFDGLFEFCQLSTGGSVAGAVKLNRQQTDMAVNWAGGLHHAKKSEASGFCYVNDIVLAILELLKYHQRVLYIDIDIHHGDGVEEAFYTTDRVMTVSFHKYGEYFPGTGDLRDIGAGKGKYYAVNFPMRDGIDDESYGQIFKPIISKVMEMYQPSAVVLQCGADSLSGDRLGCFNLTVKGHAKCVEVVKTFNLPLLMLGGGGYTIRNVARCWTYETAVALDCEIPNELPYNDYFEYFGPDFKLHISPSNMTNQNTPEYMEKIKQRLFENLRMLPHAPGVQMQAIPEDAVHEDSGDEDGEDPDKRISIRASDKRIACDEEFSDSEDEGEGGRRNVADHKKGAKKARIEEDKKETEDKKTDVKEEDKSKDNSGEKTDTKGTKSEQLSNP
Sequence of Histone deacetylase 3 (O15379 whole entry): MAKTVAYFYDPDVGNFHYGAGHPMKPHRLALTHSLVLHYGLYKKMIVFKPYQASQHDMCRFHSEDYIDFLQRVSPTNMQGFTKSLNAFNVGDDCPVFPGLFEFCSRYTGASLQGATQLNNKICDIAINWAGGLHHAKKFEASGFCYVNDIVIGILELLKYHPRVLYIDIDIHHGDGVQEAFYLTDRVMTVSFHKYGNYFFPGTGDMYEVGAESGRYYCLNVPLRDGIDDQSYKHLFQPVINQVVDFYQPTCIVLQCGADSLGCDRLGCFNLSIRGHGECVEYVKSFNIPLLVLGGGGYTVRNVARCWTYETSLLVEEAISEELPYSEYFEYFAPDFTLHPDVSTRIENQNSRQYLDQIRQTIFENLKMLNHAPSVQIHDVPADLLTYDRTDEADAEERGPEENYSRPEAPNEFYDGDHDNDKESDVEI
Sequence of Histone deacetylase 4 (P56524 whole entry): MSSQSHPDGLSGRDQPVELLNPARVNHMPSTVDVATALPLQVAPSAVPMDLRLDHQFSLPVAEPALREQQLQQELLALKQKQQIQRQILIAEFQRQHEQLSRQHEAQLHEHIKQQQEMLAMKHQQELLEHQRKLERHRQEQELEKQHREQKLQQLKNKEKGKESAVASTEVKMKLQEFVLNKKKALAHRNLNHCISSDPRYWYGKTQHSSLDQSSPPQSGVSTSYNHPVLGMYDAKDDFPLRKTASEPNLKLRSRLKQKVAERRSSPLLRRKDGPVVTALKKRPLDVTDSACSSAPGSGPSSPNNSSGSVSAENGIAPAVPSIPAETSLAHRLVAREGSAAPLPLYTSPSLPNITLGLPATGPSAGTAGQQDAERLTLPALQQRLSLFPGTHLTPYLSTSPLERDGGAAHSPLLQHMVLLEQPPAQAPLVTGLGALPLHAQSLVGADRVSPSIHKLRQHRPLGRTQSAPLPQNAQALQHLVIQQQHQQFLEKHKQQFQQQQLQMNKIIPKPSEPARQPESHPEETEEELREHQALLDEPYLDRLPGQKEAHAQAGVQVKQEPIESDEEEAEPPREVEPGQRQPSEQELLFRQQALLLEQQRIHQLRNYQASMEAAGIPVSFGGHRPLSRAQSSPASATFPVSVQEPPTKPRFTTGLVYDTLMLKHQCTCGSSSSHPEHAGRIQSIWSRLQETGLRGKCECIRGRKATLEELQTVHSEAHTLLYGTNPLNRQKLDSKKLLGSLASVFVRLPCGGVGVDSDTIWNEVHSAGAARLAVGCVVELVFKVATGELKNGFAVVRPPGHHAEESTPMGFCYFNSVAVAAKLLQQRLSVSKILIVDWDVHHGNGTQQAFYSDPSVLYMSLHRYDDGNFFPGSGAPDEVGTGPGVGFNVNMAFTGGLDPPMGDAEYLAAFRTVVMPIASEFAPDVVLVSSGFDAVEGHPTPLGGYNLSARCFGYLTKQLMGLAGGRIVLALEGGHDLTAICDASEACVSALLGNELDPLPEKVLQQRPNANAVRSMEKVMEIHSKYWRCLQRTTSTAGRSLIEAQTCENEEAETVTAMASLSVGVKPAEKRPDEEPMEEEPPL

Row | IC50 [3] | IC50 [4] | pKa [5] | Structure (SMILES) | IC50 [1] | IC50 [2] | IC50 [6] | IC50 [7] | IC50 [8] | IC50 [9] | IC50 [10]
1 | 11 nM | 25 nM | 7.3 | O=C(/C=C/c1ccc(CN2CCCC(c3c[nH]c4ccccc34)C2)cc1)NO (configuration not stated) |  | 141 nM |  |  |  |  | 
2 |  | 3.8 nM | 7.3 | CC(C)(C)c1[nH]c2ccccc2c1C1CCCN(Cc2ccc(/C=C/C(=O)NO)cc2F)C1 (configuration not stated) |  | 20 nM |  |  |  |  | 
3 |  | 5.2 nM | 7.4 | CC(C)(C)c1[nH]c2ccccc2c1C1CCCN(Cc2ccc(/C=C/C(=O)NO)cc2Cl)C1 (configuration not stated) | 9900 nM | 60 nM |  |  |  |  | 
4 | 76 nM | 545 nM |  | Cc1[nH]c2ccccc2c1CCN1CCc2ccc(/C=C/C(=O)NO)cc2CC1 | 3200 nM | > 1000 nM |  |  |  |  | 
5 | 24 nM | 27 nM |  | Cc1[nH]c2ccccc2c1CC1CCCCN1Cc1ccc(/C=C/C(=O)NO)cc1 (configuration not stated) |  | 153 nM |  |  |  |  | 
6 | 2.8 nM | 3.2 nM |  | Cc1[nH]c2ccccc2c1C1CCN(Cc2ccc(/C=C/C(=O)NO)cc2)C1 (configuration not stated) | 13400 nM | 14 nM |  |  |  |  | 
7 |  | 0.9 nM | 7.8 | CC(C)(C)c1[nH]c2ccccc2c1C1CCCN(Cc2ccc(/C=C/C(=O)NO)cc2)C1 (configuration not stated) | 13500 nM | 6.3 nM |  |  |  |  | 
8 |  | 13 nM |  | O=C(/C=C/c1ccc(CN(CCO)CCc2c[nH]c3ccccc23)cc1)NO [DACINOSTAT] |  | 161 nM |  |  |  |  | 
9 | 16 nM | 11 nM | 7.4 | O=C(/C=C/c1ccc(CN2CCCC(c3c(-c4ccccc4)[nH]c4ccccc34)C2)c(F)c1)NO (configuration not stated) |  | 106 nM |  |  |  |  | 
10 | 11 nM | 6.9 nM | 7.7 | O=C(/C=C/c1ccc(CN2CCCC(c3c(-c4ccccc4)[nH]c4ccccc34)C2)cc1)NO (configuration not stated) |  | 31 nM |  |  |  |  | 
11 | 136 nM | 332 nM |  | O=C(/C=C/c1ccc(CN2CCCC(c3c[nH]c4ccccc34)C2)c(F)c1)NO (configuration not stated) |  | 3520 nM |  |  |  |  | 
12 | 5 nM | 5.6 nM | 7.8 | Cc1[nH]c2ccccc2c1C1CCCN(Cc2ccc(/C=C/C(=O)NO)cc2)C1 (configuration not stated) | 27600 nM | 31 nM |  |  |  |  | 

Row | Structure (SMILES) | IC50 [3] | IC50 [4] | pKa [5] | IC50 [1] | IC50 [2] | IC50 [6] | IC50 [7] | IC50 [8] | IC50 [9] | IC50 [10]
13 | Cc1[nH]c2ccccc2c1CCN1Cc2ccc(/C=C/C(=O)NO)cc2C1 | 27 nM | 41 nM |  | 4800 nM | 232 nM |  |  |  |  | 
14 | Cc1[nH]c2ccccc2c1CCN1CCc2cc(/C=C/C(=O)NO)ccc2C1 | 41 nM | 119 nM |  |  | 725 nM |  |  |  |  | 
15 | CC(C)(C)c1[nH]c2ccccc2c1[C@H]1CCCN(Cc2ccc(/C=C/C(=O)NO)cc2F)C1 |  | 0.8 nM |  |  | 5.4 nM | 9 nM | 217 nM | 118 nM | 31 nM | 28 nM
16 | Cc1[nH]c2ccccc2c1CCN1CCCC1c1ccc(/C=C/C(=O)NO)cc1 (configuration not stated) |  | 1 nM |  | 19400 nM | 4.3 nM |  |  |  |  | 
17 | CC(C)(C)c1[nH]c2ccccc2c1[C@@H]1CCCN(Cc2ccc(/C=C/C(=O)NO)cc2F)C1 |  | 143 nM |  |  | 443 nM | 21 nM | 364 nM | 110 nM | 48 nM | 38 nM
18 | Cc1[nH]c2ccccc2c1CCN1CCc2ccc(/C=C/C(=O)NO)cc2C1 | 13 nM | 42 nM |  | 2700 nM | 165 nM |  |  |  |  | 
